According to ChEMBL document CHEMBL1154352, “Toll-like receptor 7 selective synthetic oligoribonucleotide agonists: synthesis and structure-activity relationship studies” (J Med Chem, 2009):

Experiments:
[1] = Metabolic stability in human serum assessed as full length product remaining after 10 mins by HPLC; type: ADME, cell-free; conditions: read-out: Stability
Method in brief: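 About 0.5 A260 units compound in 1% human serum in PBS, 37 °C; aliquot taken at 10 min, analysed by anion-exchange HPLC for percent intact full-length product.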

[2] = target: T1, Toll-like receptor 8 (Homo sapiens) (UniProt Q9NR97); assay: Activation of human TLR8 expressed in HEK293XL assessed as fold induction of NF-kappaB activity at 50 ug/ml after 18 hrs by reporter gene assay relative to control
T1 sequence (whole entry): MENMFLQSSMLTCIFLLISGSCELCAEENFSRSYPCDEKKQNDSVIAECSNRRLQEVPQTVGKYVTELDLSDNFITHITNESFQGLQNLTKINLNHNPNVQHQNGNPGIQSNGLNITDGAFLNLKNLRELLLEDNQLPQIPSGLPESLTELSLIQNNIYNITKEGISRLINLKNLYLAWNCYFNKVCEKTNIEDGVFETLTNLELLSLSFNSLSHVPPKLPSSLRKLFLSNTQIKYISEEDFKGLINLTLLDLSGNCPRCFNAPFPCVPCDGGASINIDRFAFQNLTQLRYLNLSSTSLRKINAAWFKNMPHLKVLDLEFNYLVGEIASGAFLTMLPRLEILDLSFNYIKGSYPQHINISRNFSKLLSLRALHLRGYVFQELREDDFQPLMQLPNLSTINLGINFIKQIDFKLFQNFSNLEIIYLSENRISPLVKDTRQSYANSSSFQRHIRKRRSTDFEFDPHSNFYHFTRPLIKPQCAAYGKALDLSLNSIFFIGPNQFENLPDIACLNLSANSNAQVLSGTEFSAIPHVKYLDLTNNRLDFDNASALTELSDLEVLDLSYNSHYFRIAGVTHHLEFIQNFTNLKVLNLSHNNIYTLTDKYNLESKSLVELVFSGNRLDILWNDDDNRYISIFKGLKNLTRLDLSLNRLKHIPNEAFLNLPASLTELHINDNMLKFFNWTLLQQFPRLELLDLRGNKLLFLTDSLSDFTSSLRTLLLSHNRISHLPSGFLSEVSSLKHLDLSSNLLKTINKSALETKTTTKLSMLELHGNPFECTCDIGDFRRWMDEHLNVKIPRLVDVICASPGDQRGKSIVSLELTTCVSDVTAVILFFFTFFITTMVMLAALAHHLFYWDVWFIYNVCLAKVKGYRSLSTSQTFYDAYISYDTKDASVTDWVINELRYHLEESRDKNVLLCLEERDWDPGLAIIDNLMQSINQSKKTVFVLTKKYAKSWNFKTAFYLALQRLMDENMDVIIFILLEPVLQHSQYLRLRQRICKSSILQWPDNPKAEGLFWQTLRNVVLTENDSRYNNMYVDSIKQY
Method in brief: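 HEK293 cells stably expressing human TLR7 or TLR8, transiently transfected with SEAP reporter plasmid; medium replaced, SIMRA compounds added, 18 h incubation. Supernatant SEAP measured by QuantiBlue; expressed as fold increase in NF-κB activity over PBS control. Tabulated data at 50 μg/mL, representative of three independent experiments.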

remaining at 10 min [1] | fold change (FC) [2] | Structure (SMILES)
83% | 1.6 | Nc1ccn([C@@H]2O[C@H](COP(=O)(S)O[C@H]3[C@@H](O)[C@H](n4ccc5c(=O)[nH]c(N)nc54)O[C@@H]3COP(=O)(S)O[C@H]3[C@@H](O)[C@H](n4cnc5c(N)ncnc54)O[C@@H]3COP(=O)(S)O[C@H]3[C@@H](O)[C@H](n4cnc5c(N)ncnc54)O[C@@H]3COP(=O)(S)O[C@H]3[C@@H](O)[C@H](n4ccc5c(=O)[nH]c(N)nc54)O[C@@H]3COP(=O)(S)O[C@H]3[C@@H](O)[C@H](n4ccc(=O)[nH]c4=O)O[C@@H]3COP(=O)(S)O[C@H]3[C@@H](O)[C@H](n4ccc(=O)[nH]c4=O)O[C@@H]3COP(=O)(S)O[C@H]3[C@@H](O)[C@H](n4cnc5c(N)ncnc54)O[C@@H]3COP(=O)(S)O[C@H]3[C@@H](O)[C@H](n4cnc5c(N)ncnc54)O[C@@H]3CO)[C@@H](OP(=O)(S)OC[C@H]3O[C@@H](n4ccc(=O)[nH]c4=O)[C@H](O)[C@@H]3OP(=O)(S)OC[C@H]3O[C@@H](n4ccc(=O)[nH]c4=O)[C@H](O)[C@@H]3OP(=O)(S)OCC(O)COP(=O)(S)O[C@H]3[C@@H](O)[C@H](n4ccc(=O)[nH]c4=O)O[C@@H]3COP(=O)(S)O[C@H]3[C@@H](O)[C@H](n4ccc(=O)[nH]c4=O)O[C@@H]3COP(=O)(S)O[C@H]3[C@@H](O)[C@H](n4ccc(N)nc4=O)O[C@@H]3COP(=O)(S)O[C@H]3[C@@H](O)[C@H](n4ccc5c(=O)[nH]c(N)nc54)O[C@@H]3COP(=O)(S)O[C@H]3[C@@H](O)[C@H](n4cnc5c(N)ncnc54)O[C@@H]3COP(=O)(S)O[C@H]3[C@@H](O)[C@H](n4cnc5c(N)ncnc54)O[C@@H]3COP(=O)(S)O[C@H]3[C@@H](O)[C@H](n4ccc5c(=O)[nH]c(N)nc54)O[C@@H]3COP(=O)(S)O[C@H]3[C@@H](O)[C@H](n4ccc(=O)[nH]c4=O)O[C@@H]3COP(=O)(S)O[C@H]3[C@@H](O)[C@H](n4ccc(=O)[nH]c4=O)O[C@@H]3COP(=O)(S)O[C@H]3[C@@H](O)[C@H](n4cnc5c(N)ncnc54)O[C@@H]3COP(=O)(S)O[C@H]3[C@@H](O)[C@H](n4cnc5c(N)ncnc54)O[C@@H]3CO)[C@H]2O)c(=O)n1 (stereo partly drawn)
83% | 0.3 | Nc1ccn([C@@H]2O[C@H](COP(=O)(S)O[C@H]3[C@@H](O)[C@H](n4cnc5c(N)ncnc54)O[C@@H]3COP(=O)(S)O[C@H]3[C@@H](O)[C@H](n4cnc5c(N)ncnc54)O[C@@H]3CO)[C@@H](OP(=O)(S)OC[C@H]3O[C@@H](n4ccc(=O)[nH]c4=O)[C@H](O)[C@@H]3OP(=O)(S)OC[C@H]3O[C@@H](n4ccc5c(=O)[nH]c(N)nc54)[C@H](O)[C@@H]3OP(=O)(S)OC[C@H]3O[C@@H](n4ccc(N)nc4=O)[C@H](O)[C@@H]3OP(=O)(S)OC[C@H]3O[C@@H](n4ccc5c(=O)[nH]c(N)nc54)[C@H](O)[C@@H]3OP(=O)(S)OC[C@H]3O[C@@H](n4cnc5c(N)ncnc54)[C@H](O)[C@@H]3OP(=O)(S)OC[C@H]3O[C@@H](n4ccc(N)nc4=O)[C@H](O)[C@@H]3OP(=O)(S)OC[C@H]3O[C@@H](n4ccc(=O)[nH]c4=O)[C@H](O)[C@@H]3OP(=O)(S)OC[C@H]3O[C@@H](n4ccc(=O)[nH]c4=O)[C@H](O)[C@@H]3OP(=O)(S)OCC(O)COP(=O)(S)O[C@H]3[C@@H](O)[C@H](n4ccc(=O)[nH]c4=O)O[C@@H]3COP(=O)(S)O[C@H]3[C@@H](O)[C@H](n4ccc(=O)[nH]c4=O)O[C@@H]3COP(=O)(S)O[C@H]3[C@@H](O)[C@H](n4ccc(N)nc4=O)O[C@@H]3COP(=O)(S)O[C@H]3[C@@H](O)[C@H](n4cnc5c(N)ncnc54)O[C@@H]3COP(=O)(S)O[C@H]3[C@@H](O)[C@H](n4ccc5c(=O)[nH]c(N)nc54)O[C@@H]3COP(=O)(S)O[C@H]3[C@@H](O)[C@H](n4ccc(N)nc4=O)O[C@@H]3COP(=O)(S)O[C@H]3[C@@H](O)[C@H](n4ccc5c(=O)[nH]c(N)nc54)O[C@@H]3COP(=O)(S)O[C@H]3[C@@H](O)[C@H](n4ccc(=O)[nH]c4=O)O[C@@H]3COP(=O)(S)O[C@H]3[C@@H](O)[C@H](n4ccc(N)nc4=O)O[C@@H]3COP(=O)(S)O[C@H]3[C@@H](O)[C@H](n4cnc5c(N)ncnc54)O[C@@H]3COP(=O)(S)O[C@H]3[C@@H](O)[C@H](n4cnc5c(N)ncnc54)O[C@@H]3CO)[C@H]2O)c(=O)n1 (stereo partly drawn)
82% | 0.2 | Nc1ccn([C@@H]2O[C@H](COP(=O)(S)O[C@H]3[C@@H](O)[C@H](n4cnc5c(N)ncnc54)O[C@@H]3COP(=O)(S)O[C@H]3[C@@H](O)[C@H](n4ccc5c(=O)[nH]c(N)nc54)O[C@@H]3COP(=O)(S)O[C@H]3[C@@H](O)[C@H](n4ccc(=O)[nH]c4=O)O[C@@H]3COP(=O)(S)O[C@H]3[C@@H](O)[C@H](n4ccc(=O)[nH]c4=O)O[C@@H]3COP(=O)(S)O[C@H]3[C@@H](O)[C@H](n4cnc5c(N)ncnc54)O[C@@H]3COP(=O)(S)O[C@H]3[C@@H](O)[C@H](n4cnc5c(N)ncnc54)O[C@@H]3CO)[C@@H](OP(=O)(S)OC[C@H]3O[C@@H](n4ccc5c(=O)[nH]c(N)nc54)[C@H](O)[C@@H]3OP(=O)(S)OC[C@H]3O[C@@H](n4ccc(N)nc4=O)[C@H](O)[C@@H]3OP(=O)(S)OC[C@H]3O[C@@H](n4ccc(=O)[nH]c4=O)[C@H](O)[C@@H]3OP(=O)(S)OC[C@H]3O[C@@H](n4ccc5c(=O)[nH]c(N)nc54)[C@H](O)[C@@H]3OP(=O)(S)OCC(O)COP(=O)(S)O[C@H]3[C@@H](O)[C@H](n4ccc5c(=O)[nH]c(N)nc54)O[C@@H]3COP(=O)(S)O[C@H]3[C@@H](O)[C@H](n4ccc(=O)[nH]c4=O)O[C@@H]3COP(=O)(S)O[C@H]3[C@@H](O)[C@H](n4ccc(N)nc4=O)O[C@@H]3COP(=O)(S)O[C@H]3[C@@H](O)[C@H](n4ccc5c(=O)[nH]c(N)nc54)O[C@@H]3COP(=O)(S)O[C@H]3[C@@H](O)[C@H](n4ccc(N)nc4=O)O[C@@H]3COP(=O)(S)O[C@H]3[C@@H](O)[C@H](n4cnc5c(N)ncnc54)O[C@@H]3COP(=O)(S)O[C@H]3[C@@H](O)[C@H](n4ccc5c(=O)[nH]c(N)nc54)O[C@@H]3COP(=O)(S)O[C@H]3[C@@H](O)[C@H](n4ccc(=O)[nH]c4=O)O[C@@H]3COP(=O)(S)O[C@H]3[C@@H](O)[C@H](n4ccc(=O)[nH]c4=O)O[C@@H]3COP(=O)(S)O[C@H]3[C@@H](O)[C@H](n4cnc5c(N)ncnc54)O[C@@H]3COP(=O)(S)O[C@H]3[C@@H](O)[C@H](n4cnc5c(N)ncnc54)O[C@@H]3CO)[C@H]2O)c(=O)n1 (stereo partly drawn)
78% | 0.9 | Nc1ccn([C@@H]2O[C@H](COP(=O)(S)O[C@H]3[C@@H](O)[C@H](n4cnc5c(N)ncnc54)O[C@@H]3CO)[C@@H](OP(=O)(S)OC[C@H]3O[C@@H](n4ccc5c(=O)[nH]c(N)nc54)[C@H](O)[C@@H]3OP(=O)(S)OC[C@H]3O[C@@H](n4ccc(N)nc4=O)[C@H](O)[C@@H]3OP(=O)(S)OC[C@H]3O[C@@H](n4ccc(=O)[nH]c4=O)[C@H](O)[C@@H]3OP(=O)(S)OC[C@H]3O[C@@H](n4ccc5c(=O)[nH]c(N)nc54)[C@H](O)[C@@H]3OP(=O)(S)OC[C@H]3O[C@@H](n4cnc5c(N)ncnc54)[C@H](O)[C@@H]3OP(=O)(S)OC[C@H]3O[C@@H](n4ccc5c(=O)[nH]c(N)nc54)[C@H](O)[C@@H]3OP(=O)(S)OC[C@H]3O[C@@H](n4ccc(N)nc4=O)[C@H](O)[C@@H]3OP(=O)(S)OC[C@H]3O[C@@H](n4ccc(=O)[nH]c4=O)[C@H](O)[C@@H]3OP(=O)(S)OC[C@H]3O[C@@H](n4ccc(=O)[nH]c4=O)[C@H](O)[C@@H]3OP(=O)(S)OCC(O)COP(=O)(S)O[C@H]3[C@@H](O)[C@H](n4ccc(=O)[nH]c4=O)O[C@@H]3COP(=O)(S)O[C@H]3[C@@H](O)[C@H](n4ccc(=O)[nH]c4=O)O[C@@H]3COP(=O)(S)O[C@H]3[C@@H](O)[C@H](n4ccc(N)nc4=O)O[C@@H]3COP(=O)(S)O[C@H]3[C@@H](O)[C@H](n4ccc5c(=O)[nH]c(N)nc54)O[C@@H]3COP(=O)(S)O[C@H]3[C@@H](O)[C@H](n4cnc5c(N)nc(N)nc54)O[C@@H]3COP(=O)(S)O[C@H]3[C@@H](O)[C@H](n4ccc5c(=O)[nH]c(N)nc54)O[C@@H]3COP(=O)(S)O[C@H]3[C@@H](O)[C@H](n4ccc(=O)[nH]c4=O)O[C@@H]3COP(=O)(S)O[C@H]3[C@@H](O)[C@H](n4ccc(N)nc4=O)O[C@@H]3COP(=O)(S)O[C@H]3[C@@H](O)[C@H](n4ccc5c(=O)[nH]c(N)nc54)O[C@@H]3COP(=O)(S)O[C@H]3[C@@H](O)[C@H](n4ccc(N)nc4=O)O[C@@H]3COP(=O)(S)O[C@H]3[C@@H](O)[C@H](n4cnc5c(N)ncnc54)O[C@@H]3CO)[C@H]2O)c(=O)n1 (stereo partly drawn)
